“And” between values parts separate entries of the source, which are not always exact repeats. Identical values can stand only once. “Also recorded” adds a separate entry of the source.
What was measured:
[1] = Phase I dose escalation: adverse events and dose-limiting toxicities; assay type: in vivo, human
In short: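 Open-label, single-institution 3 + 3 escalation. IV temsirolimus 25 mg weekly was infused over 30 min after IV diphenhydramine 25–50 mg premedication. A 1-wk temsirolimus-alone run-in preceded daily oral HCQ (200, 400, 800, 1200 mg), split ≥6 h apart above 200 mg. Cycles lasted 4 wk. The DLT window was the first 6 wk, later 5 wk. Toxicity-evaluable patients took ≥1 HCQ dose. Blood counts were weekly, then every 2 wk.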

advanced melanoma [2] = test: RECIST 1.0 response and progression-free survival, melanoma patients; assay type: in vivo, human
In short: (§1)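 Patients received IV temsirolimus 25 mg weekly, with a 1-wk single-agent run-in, then daily oral HCQ, treated until progression. Patients were evaluable for response after completing ≥2 wk of concurrent HCQ and temsirolimus. Progression was defined as >20% increase in measurable disease or appearance of a new lesion. Non-evaluable patients were replaced.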

[3] = HCQ whole blood population pharmacokinetics; assay type: in vivo, human
advanced solid tumors = test: RECIST 1.0 response, phase I dose escalation; assay type: in vivo, human
In short: as §1

advanced melanoma [4] = details: temsirolimus alone, of 33 patients; cited from earlier work
[5] = test system: cutaneous melanoma metastases; test: Autophagic vacuole accumulation in serial tumor biopsies by electron microscopy; assay type: in vivo, human; details: after 4 h of treatment with TEM, one melanoma patient
In short: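 Cutaneous melanoma metastases sampled serially by punch biopsy from patients on IV temsirolimus 25 mg weekly plus oral HCQ 1200 mg/d. Tumour was dissected on ice and fixed immediately in EM fixative (2% glutaraldehyde, as used for PBMC) before electron microscopy for autophagic vacuoles.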

[6] = test system: autophagic vacuoles in peripheral blood mononuclear cells (PBMC); test: Autophagic vacuole; assay type: in vivo, human; details: 1 wk, 24 h or 4 h after first TEM infusion, data pooled
[7] = Total, all HCQ doses + TEM 25 mg weekly, N=39
[8] = daily HCQ 200 mg + TEM 25 mg weekly, N=11
[9] = daily HCQ 400 mg + TEM 25 mg weekly, N=3
[10] = daily HCQ 800 mg + TEM 25 mg weekly, N=9
[11] = daily HCQ 1200 mg + TEM 25 mg weekly, N=16
[12] = Melanoma patients, HCQ dose cohort 200–800 + TEM, N=6
[13] = Melanoma patients, HCQ dose cohort 1200 + TEM, N=13
[14] = melanoma expansion, of 12 patients, HCQ 1200 mg/d + TEM
[15] = population PK, 1000 bootstrap runs
[16] = population PK, whole blood, 34 patients, oral HCQ
[17] = Phase I dose escalation, HCQ dose cohort 200 + TEM, N=6 evaluable
[18] = Phase I dose escalation, HCQ dose cohort 400 + TEM, N=3
[19] = Phase I dose escalation, HCQ dose cohort 800 + TEM, N=9
[20] = Phase I dose escalation, HCQ dose cohort 1200 + TEM, N=3
[21] = Phase I dose escalation, Total, N=21 evaluable
[22] = dose escalation, of 19 patients

SMILES: CCN(CCO)CCCC(C)Nc1ccnc2cc(Cl)ccc12 (stereo not drawn) [HCQ, hydroxychloroquine]
- Anal fissure G1–2, % [1, 7]: 5%
- Anal fissure G1–2, patients [1, 7]: 2
- Anemia G1–2, patients [1, 7]: 4
- Anemia G3–4, patients [1, 7]: 4
- Anorexia G1–2, % [1, 7]: 41%
- Anorexia G1–2, patients [1, 7]: 16
- Anorexia G3–4, % [1, 7]: 8%
- Anorexia G3–4, patients [1, 7]: 3
- Constipation G1–2, % [1, 7]: 13%
- Constipation G1–2, patients [1, 7]: 5
- Diarrhea G1–2, patients [1, 7]: 7
- Dizziness G1–2, % [1, 7]: 5%
- Dizziness G1–2, patients [1, 7]: 2
- Dysguesia G1–2, patients [1, 7]: 2
- Dysguesia G3–4, patients [1, 7]: 1
- Elevated creatinine G1–2, patients [1, 7]: 2
- Elevated creatinine G3–4, patients [1, 7]: 1
- Fatigue G1–2, patients [1, 7]: 19
- Fatigue G3–4, patients [1, 7]: 3
- Lymphopenia G1–2, % [1, 7]: 31%
- Lymphopenia G3–4, % [1, 7]: 3%
- Lymphopenia G3–4, patients [1, 7]: 1
- Nausea G1–2, patients [1, 7]: 13
- Nausea G3–4, % [1, 7]: 15%
- Nausea G3–4, patients [1, 7]: 6
- Neutropenia G1–2, % [1, 7]: 3%
- Neutropenia G1–2, patients [1, 7]: 1
- Poor wound healing G1–2, patients [1, 7]: 2
- Rash G1–2, patients [1, 7]: 15
- Stomatitis G1–2, patients [1, 7]: 16
- Thrombocytopenia G1–2, % [1, 7]: 21%
- Thrombocytopenia G1–2, patients [1, 7]: 8
- Thrombocytopenia G3–4, % [1, 7]: 3%
- Thrombocytopenia G3–4, patients [1, 7]: 1
- Vitiligo G1–2, % [1, 7]: 5%
- Vitiligo G1–2, patients [1, 7]: 2
- Weight loss G1–2, % [1, 7]: 18%
- Weight loss G1–2, patients [1, 7]: 7
- Anemia G1–2, % [1, 8]: 9%
- Anemia G1–2, patients [1, 8]: 1
- Anemia G3–4, % [1, 8]: 9%
- Anemia G3–4, patients [1, 8]: 1
- Anorexia G1–2, % [1, 8]: 36%
- Anorexia G1–2, patients [1, 8]: 4
- Diarrhea G1–2, patients [1, 8]: 3
- Fatigue G1–2, patients [1, 8]: 5
- Lymphopenia G1–2, % [1, 8]: 45%
- Lymphopenia G1–2, patients [1, 8]: 5
- Nausea G1–2, patients [1, 8]: 4
- Nausea G3–4, patients [1, 8]: 1
- Neutropenia G1–2, patients [1, 8]: 1
- Rash G1–2, patients [1, 8]: 3
- Stomatitis G1–2, patients [1, 8]: 4
- Thrombocytopenia G1–2, % [1, 8]: 36%
- Thrombocytopenia G1–2, patients [1, 8]: 4
- Thrombocytopenia G3–4, % [1, 8]: 9%
- Thrombocytopenia G3–4, patients [1, 8]: 1
- Weight loss G1–2, % [1, 8]: 18%
- Weight loss G1–2, patients [1, 8]: 2
- Anemia G1–2, % [1, 9]: 33%
- Anemia G1–2, patients [1, 9]: 1
- Anemia G3–4, % [1, 9]: 33%
- Anemia G3–4, patients [1, 9]: 1
- Anorexia G1–2, % [1, 9]: 33%
- Anorexia G1–2, patients [1, 9]: 1
- Diarrhea G1–2, % [1, 9]: 33%
- Diarrhea G1–2, patients [1, 9]: 1
- Fatigue G1–2, % [1, 9]: 67%
- Fatigue G1–2, patients [1, 9]: 2
- Lymphopenia G1–2, % [1, 9]: 33%
- Lymphopenia G1–2, patients [1, 9]: 1
- Rash G1–2, patients [1, 9]: 1
- Stomatitis G1–2, patients [1, 9]: 1
- Weight loss G1–2, % [1, 9]: 67%
- Weight loss G1–2, patients [1, 9]: 2
- Anal fissure G1–2, % [1, 10]: 11%
- Anal fissure G1–2, patients [1, 10]: 1
- Anemia G1–2, % [1, 10]: 22%
- Anemia G1–2, patients [1, 10]: 2
- Anemia G3–4, patients [1, 10]: 1
- Anorexia G1–2, % [1, 10]: 56%
- Anorexia G1–2, patients [1, 10]: 5
- Anorexia G3–4, % [1, 10]: 11%
- Anorexia G3–4, patients [1, 10]: 1
- Constipation G1–2, % [1, 10]: 11%
- Constipation G1–2, patients [1, 10]: 1
- Diarrhea G1–2, % [1, 10]: 11%
- Diarrhea G1–2, patients [1, 10]: 1
- Fatigue G1–2, patients [1, 10]: 2
- Fatigue G3–4, patients [1, 10]: 2
- Lymphopenia G1–2, % [1, 10]: 33%
- Lymphopenia G1–2, patients [1, 10]: 3
- Nausea G1–2, patients [1, 10]: 4
- Nausea G3–4, patients [1, 10]: 1
- Rash G1–2, patients [1, 10]: 2
- Stomatitis G1–2, patients [1, 10]: 4
- Thrombocytopenia G1–2, % [1, 10]: 22%
- Thrombocytopenia G1–2, patients [1, 10]: 2
- Weight loss G1–2, patients [1, 10]: 1
- Anal fissure G1–2, % [1, 11]: 6%
- Anal fissure G1–2, patients [1, 11]: 1
- Anemia G3–4, % [1, 11]: 6%
- Anemia G3–4, patients [1, 11]: 1
- Anorexia G1–2, % [1, 11]: 38%
- Anorexia G1–2, patients [1, 11]: 6
- Anorexia G3–4, % [1, 11]: 13%
- Anorexia G3–4, patients [1, 11]: 2
- Constipation G1–2, patients [1, 11]: 4
- Diarrhea G1–2, % [1, 11]: 13%
- Diarrhea G1–2, patients [1, 11]: 2
- Dizziness G1–2, % [1, 11]: 13%
- Dizziness G1–2, patients [1, 11]: 2
- Dysguesia G1–2, patients [1, 11]: 2
- Dysguesia G3–4, patients [1, 11]: 1
- Elevated creatinine G1–2, patients [1, 11]: 2
- Elevated creatinine G3–4, patients [1, 11]: 1
- Fatigue G1–2, patients [1, 11]: 10
- Fatigue G3–4, patients [1, 11]: 1
- Lymphopenia G1–2, % [1, 11]: 38%
- Lymphopenia G1–2, patients [1, 11]: 6
- Lymphopenia G3–4, % [1, 11]: 6%
- Lymphopenia G3–4, patients [1, 11]: 1
- Nausea G1–2, patients [1, 11]: 5
- Nausea G3–4, % [1, 11]: 25%
- Nausea G3–4, patients [1, 11]: 4
- Poor wound healing G1–2, patients [1, 11]: 2
- Rash G1–2, patients [1, 11]: 9
- Stomatitis G1–2, patients [1, 11]: 7
- Thrombocytopenia G1–2, % [1, 11]: 13%
- Thrombocytopenia G1–2, patients [1, 11]: 2
- Vitiligo G1–2, patients [1, 11]: 2
- Weight loss G1–2, % [1, 11]: 13%
- Weight loss G1–2, patients [1, 11]: 2
- Grade 3 pulmonary tumor abscess ([1]; head and neck cancer patient with history of aspiration, cycle 3): One patient
- Recommended phase II dose of HCQ ([1]; in combination with TEM 25 mg weekly): 600 mg twice daily
- Maximum tolerated dose (MTD) of HCQ ([1]; in combination with TEM 25 mg weekly, up to 1200 mg/d): not reached; also recorded: not defined
- Grade 4 cholangitis and sepsis during tumor regression ([1]; melanoma patient with large gall bladder metastases, cohort not stated): One patient
- PD (progressive disease), patients (advanced melanoma [2]; [12]): 1
- PR (partial response), patients (advanced melanoma [2]; [12]): 0
- PD (progressive disease), patients (advanced melanoma [2]; [13]): 4
- PR (partial response), patients (advanced melanoma [2]; [13]): 0
- PD (progressive disease), % (advanced melanoma [2]; Melanoma patients, Total, N=19): 26%
- PD (progressive disease), patients (advanced melanoma [2]; Melanoma patients, Total, N=19): 5
- PR (partial response), patients (advanced melanoma [2]; Melanoma patients, Total, N=19): 0
- Median progression-free survival (advanced melanoma [2]; evaluable melanoma patients, HCQ 1200 mg/d + TEM, 95%CI 2–6 mo): 3.5 mo
- Patients with some degree of tumor shrinkage (waterfall plot) (advanced melanoma [2]; [14]): 6
- Patients with some degree of tumor shrinkage, % (advanced melanoma [2]; [14]): 50%
- Vd/F ([3]; human, whole blood, po): 865 L
- Cl/F, apparent oral clearance, bootstrap estimate [3, 15]: 15.953 L/h
- Ka, absorption rate constant, bootstrap estimate [3, 15]: 0.758 h
- Q, intercompartmental clearance, bootstrap estimate [3, 15]: 26.421 L/h
- Tlag, absorption lag time, bootstrap estimate [3, 15]: 0.564 h
- V2/F, apparent peripheral volume of distribution, bootstrap estimate [3, 15]: 3285.0246 L
- V/F, apparent central volume of distribution, bootstrap estimate [3, 15]: 496.0499 L
- Cl/F, apparent oral clearance, model estimate [3, 16]: 17.517 L/h
- Ka, absorption rate constant, model estimate [3, 16]: 0.649 h
- Q, intercompartmental clearance, model estimate [3, 16]: 26.067 L/h
- Tlag, absorption lag time, model estimate [3, 16]: 0.399 h
- V2/F, apparent peripheral volume of distribution, model estimate [3, 16]: 3236.73 L
- Time to steady-state of HCQ blood concentrations, average ([3]; simulated from final PK model for individual patients): 350 h and 360 h
- Blood HCQ AUC, Cmax, Cmin and Cavg relationship to dose ([3]; simulated steady-state, 200–1200 mg/d): proportional to daily HCQ dose
- PD (progressive disease), patients (advanced solid tumors; [17]): 2
- PR (partial response), patients (advanced solid tumors; [17]): 0
- PD (progressive disease), patients (advanced solid tumors; [18]): 0
- PR (partial response), patients (advanced solid tumors; [18]): 0
- PD (progressive disease), patients (advanced solid tumors; [19]): 4
- PR (partial response), patients (advanced solid tumors; [19]): 0
- PD (progressive disease), patients (advanced solid tumors; [20]): 1
- PR (partial response), patients (advanced solid tumors; [20]): 0
- PD (progressive disease), % (advanced solid tumors; [21]): 33%
- PD (progressive disease), patients (advanced solid tumors; [21]): 7
- PR (partial response), % (advanced solid tumors; [21]): 0 (0%)
- PR (partial response), patients (advanced solid tumors; [21]): 0 (0%)
- Partial responses by RECIST 1.0, whole study (advanced solid tumors; all cohorts): No partial responses
- Patients with some degree of tumor shrinkage (waterfall plot) (advanced solid tumors; [22]): 7
- Patients with some degree of tumor shrinkage, % (advanced solid tumors; [22]): 37%

SMILES: CO[C@H]1C[C@@H]2CC[C@@H](C)[C@@](O)(O2)C(=O)C(=O)N2CCCC[C@H]2C(=O)O[C@H]([C@H](C)C[C@@H]2CC[C@@H](OC(=O)C(C)(CO)CO)[C@H](OC)C2)CC(=O)[C@H](C)/C=C(\C)[C@@H](O)[C@@H](OC)C(=O)[C@H](C)C[C@H](C)/C=C/C=C/C=C/1C [TEM, temsirolimus]
- Patients with partial response (advanced melanoma [4]): 1
- Patients with stable disease (advanced melanoma [4]): 0
- AV in tumor tissue compared with baseline [5]: no accumulation of AV
- AV/cell in PBMC after TEM treatment alone [6]: no significant increase in AV

Reference: article PMC4203516 (Autophagy, 2014)
